Reference: ChEMBL document CHEMBL4725413, “Quinoline-Pyrazole Scaffold as a Novel Ligand of Galectin-3 and Suppressor of TREM2 Signaling” (ACS Med Chem Lett, 2020)

Columns and labels:
[1] = test system: BV-2; assay: Antiinflammatory activity in mouse BV-2 cells assessed as reduction in Abeta-induced IL-8 release incubated for 12 hrs by ELISA; type: functional, cell-based; details: dose microM 2.5-10, time 12.0 hrs
In short: (§1)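 BV2 microglia co-treated with Aβ fibrils (10 μM) for 12 h, with or without a range of test-compound concentrations. TNFα, IL12 and IL8 were quantified in culture medium. Values are relative to untreated control. Mean ± SD, n = 3.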

[2] = organism: Homo sapiens; assay: Inhibition of recombinant human galectin-3/recombinant human TREM2 interaction assessed as reduction in TR-FRET signal at 10 uM incubated for 3 hrs by TR-FRET assay relative to control
In short: (§2)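 TR-FRET using Eu cryptate-labelled galectin-3 (donor) and Alexa Fluor 647-labelled TREM2 (acceptor). Disruption of binding lowers the TR-FRET ratio. Single-point screening was at 10 μM, with hits defined as >5 SD below the mean signal. Dose-response runs gave IC50.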

[3] = target: T1, Galectin-3 (Homo sapiens, UniProt P17931); assay: Inhibition of galectin 3 in mouse BWZ cells transfected with TREM2 and DAP12 assessed as reduction in lacZ activity incubated for 24 hrs by lacZ reporter gene based beta-galactosidase assay; type: cell-based; details: dose microM 2.5-10, time 24.0 hrs
In short: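 TREM2-DAP12 reporter assay in BWZ thymoma cells transfected with TREM2 and DAP12. Galectin-3 (5 μM) was the stimulant, co-incubated with a range of compound concentrations. NFAT-driven LacZ β-galactosidase activity was the read-out. Controls were unstimulated cells and galectin-stimulated cells without compound, plus untransfected BWZ cells. Mean ± SD, n = 3.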

[4] = Inhibition of recombinant human galectin-3/recombinant human TREM2 interaction assessed as reduction in TR-FRET signal incubated for 3 hrs by TR-FRET assay; in short: as §2
[5] = test system: BV-2; assay: Antiinflammatory activity in mouse BV-2 cells assessed as reduction in Abeta-induced IL-12 release incubated for 12 hrs by ELISA; type: functional, cell-based; details: dose microM 2.5-10, time 12.0 hrs; in short: as §1
[6] = test system: BV-2; assay: Antiinflammatory activity in mouse BV-2 cells assessed as reduction in Abeta-induced IL-12 release at 10 uM incubated for 12 hrs by ELISA relative to control; type: functional; in short: as §1
[7] = target: T1, Galectin-3; assay: Binding affinity to recombinant human galectin 3 assessed as dissociation constant by SPR assay
In short: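 SPR with galectin-3 for Kd estimation. TREM2 was also run by SPR as a counter-target.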

[8] = target: T1, Galectin-3; assay: Binding affinity to recombinant human galectin 3 assessed as dissociation constant by fluorescent anisotropy assay
In short: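 Fluorescence anisotropy. Increasing galectin concentrations were titrated against a fixed concentration of small molecule until anisotropy reached a maximum (saturation), and Kd was derived from this.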

[9] = target: Galectin-1 (Homo sapiens, UniProt P09382); assay: Binding affinity to recombinant human galectin 1 assessed as dissociation constant by fluorescent anisotropy assay
[10] = test system: BV-2; assay: Antiinflammatory activity in mouse BV-2 cells assessed as reduction in Abeta-induced TNFalpha release at 10 uM incubated for 12 hrs by ELISA relative to control; type: functional; in short: as §1
[11] = test system: BV-2; assay: Antiinflammatory activity in mouse BV-2 cells assessed as reduction in Abeta-induced TNFalpha release incubated for 12 hrs by ELISA; type: functional, cell-based; details: dose microM 2.5-10, time 12.0 hrs; in short: as §1

T1 sequence (P17931 whole entry): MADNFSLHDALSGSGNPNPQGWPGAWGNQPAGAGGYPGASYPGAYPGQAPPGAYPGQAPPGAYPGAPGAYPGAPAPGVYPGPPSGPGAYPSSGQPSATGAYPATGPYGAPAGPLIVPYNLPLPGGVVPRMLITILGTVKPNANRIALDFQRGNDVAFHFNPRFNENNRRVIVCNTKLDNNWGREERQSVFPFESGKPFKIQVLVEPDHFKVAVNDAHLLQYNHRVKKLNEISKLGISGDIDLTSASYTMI
Chain of Galectin-1 (P09382 whole entry): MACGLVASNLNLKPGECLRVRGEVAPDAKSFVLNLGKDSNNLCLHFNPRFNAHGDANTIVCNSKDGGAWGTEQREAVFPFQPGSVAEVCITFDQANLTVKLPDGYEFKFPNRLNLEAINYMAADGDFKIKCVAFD

- inhibition [2]: > 95%
- inhibition [3]: Dose-dependent effect
- IC50 [4]: 91 nM
- Kd [7]: 290 nM
- Kd [8]: 150 nM
- Kd [9]: > 500000 nM
Compound: Cn1cc(-c2ccncc2)c(-c2ccc(OCc3ccc4ccccc4n3)cc2)n1 [MARDEPODECT]
- inhibition [1]: Dose-dependent effect
- inhibition [5]: Dose-dependent effect
- inhibition at 10 µM [6]: 40%
- inhibition at 10 µM [10]: 50%
- inhibition [11]: Dose-dependent effect
